Article PMC10650344 (RSC Medicinal Chemistry, 2023)
Values after ≈ are worked out from the molar mass of the structure shown.

How the values were obtained:
[1] = system: differentiated SHSY-5Y cells; assay: MTT cell viability; format: cell-based, human; settings: 12.5–100 μg mL^−1, 24 h
Method in brief: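 Neuron-like cultures made by differentiating SH-SY5Y with 10 μM retinoic acid for 8 days, then 25 nM BDNF for 5 days. Cells incubated 24 h with test compound at 12.5–100 μg mL⁻¹. Controls: untreated cells, and cells given 1.0% Triton X-100. MTT (5 mg mL⁻¹ solution) added for 3 h at 37 °C, formazan dissolved in DMSO, absorbance read at 570 nm. Three independent experiments, mean ± SD.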

[2] = Experimental water solubility by HPLC; format: physicochemical
[3] = log P by shake-flask method; format: physicochemical; settings: n-octanol/phosphate buffer solution (PBS), pH 7.4
Method in brief: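 Shake-flask partition. About 5 mg of test compound dissolved in 1 mL n-octanol and mixed with an equal volume of PBS, pH 7.4. Mixture inverted 200 times over 5 min, then left 30 min to separate. Each phase assayed by HPLC (C18, 250 × 4.6 mm, isocratic H₂O/ACN + 0.1% TFA, 1 mL min⁻¹). log P taken from the concentration ratio of unionized compound between the phases.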

[4] = system: differentiated SHSY-5Y cells; assay: Genotoxicity analysis by Hoechst 33258 fluorescent nuclear staining; format: cell-based, human; settings: for genotoxic properties on the differentiated SHSY-5Y cells: 100 μg mL^−1; for Mean NA/1000 cells ± SD: 100 μg mL^−1, 24 h, nuclear abnormalities
Method in brief: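 SH-SY5Y differentiated with 10 μM retinoic acid for 8 days (medium refreshed every 2 days), then 25 nM BDNF for 5 days. Test compound applied for 24 h. Cells washed in PBS, fixed in 4% paraformaldehyde at 4 °C for 30 min, then stained with Hoechst 33258 (1 mM) for 5 min at room temperature. Micronuclei, lobbed and notched nuclei scored by fluorescence microscopy in 1000 cells per treatment, in triplicate.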

[5] = system: differentiated SHSY-5Y cell cultures; format: cell-based, human; settings: compound 50 μg mL^−1, Aβ1–42 20 μM, 24 h
Method in brief: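 AD model: SH-SY5Y cells differentiated with retinoic acid then BDNF, then exposed to 20 μM Aβ1–42 (fibrillised 24 h in medium). 10⁵ cells seeded; Aβ1–42 with or without test compound (25 or 50 μg mL⁻¹) for 24 h. Cells trypsinised 3 min at 37 °C, spun 500 × g 5 min, stained in binding buffer with Annexin V-FITC and propidium iodide 5 min at room temperature, then analysed by flow cytometry.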

Aβ1–42 aggregation = format: cell-based, human; settings: Congo red staining, experimental AD model
Method in brief: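 Differentiated SH-SY5Y cells (retinoic acid, then BDNF) given 20 μM pre-fibrillised Aβ1–42 with test compound. Cells then fixed with 4% paraformaldehyde in PBS at 4 °C for 30 min and PBS-washed. Congo red (1 μM) added for 1 h in the dark, followed by three PBS washes. Bound dye extracted with DMSO, with absorbance read at 497 nm.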

## Brc1ccc(-c2csc(/C=C/c3ccccc3)n2)cc1 [6e, (E)-4-(4-Bromophenyl)-2-styrylthiazole]
[1]
  cytotoxic effect on the differentiated SHSY-5Y cells (MTT cell viability): no cytotoxic effect
[2]
  solubility: 0.0175 µg/mL (≈ 0.0511 µM)
[3]
  logP: 4.87
[4]
  genotoxic properties on the differentiated SHSY-5Y cells: did not enhance the genotoxic properties
  Mean NA/1000 cells ± SD: 0.017 NA/1000 cells

## COc1ccc(/C=C/c2nc(-c3ccc(OC)cc3)cs2)cc1 [6i, (E)-4-(4-Methoxyphenyl)-2-(4-methoxystyryl)thiazole]
[5]
  reduction of the apoptotic cell death ratio: 30%
[1]
  cytotoxic effect on the differentiated SHSY-5Y cells (MTT cell viability): no cytotoxic effect
[2]
  solubility: 0.0719 µg/mL (≈ 0.222 µM)
[3]
  logP: 4.18
Aβ1–42 aggregation
  preventive activity against Aβ1–42 aggregation: over 80%
[4]
  genotoxic properties on the differentiated SHSY-5Y cells: did not enhance the genotoxic properties
  Mean NA/1000 cells ± SD: 0.017 NA/1000 cells
